target: T1, UniProt Q8VGV1; conditions: stereoisomer not certain
T1 sequence (whole entry): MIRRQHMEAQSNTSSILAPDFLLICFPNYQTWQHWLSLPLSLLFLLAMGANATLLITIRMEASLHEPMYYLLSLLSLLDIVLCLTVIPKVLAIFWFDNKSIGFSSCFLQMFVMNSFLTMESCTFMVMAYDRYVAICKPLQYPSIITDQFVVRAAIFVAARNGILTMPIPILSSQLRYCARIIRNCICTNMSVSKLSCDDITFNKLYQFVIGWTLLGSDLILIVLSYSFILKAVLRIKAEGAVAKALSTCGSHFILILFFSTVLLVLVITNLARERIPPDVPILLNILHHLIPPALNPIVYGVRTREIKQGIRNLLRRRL
How it was run: (§1)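 Values were gathered from published papers (main text and supplementary material), with extra details requested from the original authors when needed, and checked for typos and inconsistencies. Each receptor–molecule pair is called responsive (active) if the original authors judged the measured signal statistically different from baseline, and non-responsive (inactive) otherwise. Assay methods varied by source, often transient mammalian cell-line luciferase assays. Recorded details include cell line, G-protein, co-transfected protein and tags.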

Structure (SMILES) | odorant receptor agonist call
C=CCc1ccccc1 | inactive
O=c1cc(O)c2ccccc2o1 | inactive
CCC1CCC(=O)O1 (stereo not drawn) | inactive
C=CCOC(=O)Cc1ccccc1 | inactive

target: T2, UniProt Q8VGV7; conditions: stereoisomer not certain
T2 sequence (whole entry): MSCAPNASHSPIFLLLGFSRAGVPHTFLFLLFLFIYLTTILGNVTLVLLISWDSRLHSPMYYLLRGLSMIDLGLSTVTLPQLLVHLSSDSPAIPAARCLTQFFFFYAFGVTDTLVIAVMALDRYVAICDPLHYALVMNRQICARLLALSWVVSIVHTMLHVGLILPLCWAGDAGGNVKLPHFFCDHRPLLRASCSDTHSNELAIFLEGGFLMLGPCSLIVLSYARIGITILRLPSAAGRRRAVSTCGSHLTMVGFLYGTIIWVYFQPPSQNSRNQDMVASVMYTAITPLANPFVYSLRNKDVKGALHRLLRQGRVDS
How it was run: as §1

Structure (SMILES) | odorant receptor agonist call
O=c1cc(O)c2ccccc2o1 | inactive
COc1ccc(C=O)cc1 | inactive
C=CCOC(=O)Cc1ccccc1 | inactive
O=CC=Cc1ccccc1 | inactive
C=C(C)C1CC=C(C=O)CC1 (stereo not drawn) | inactive
O=Cc1ccc2c(c1)OCO2 | inactive
O=Cc1ccccc1 | inactive
CSSC | inactive
CC(C=O)Cc1ccc2c(c1)OCO2 (stereo not drawn) | inactive
CCCCC(Br)C(=O)O (stereo not drawn) | inactive
Oc1ccccc1Br | inactive
Cc1ccc(OC(=O)Cc2ccccc2)cc1 | inactive
CCCCCCC(Br)C(=O)O (stereo not drawn) | inactive
OCc1ccc2c(c1)OCO2 | inactive
